From ChEMBL document CHEMBL2434960 (Eur J Med Chem, 2013)

Biological target: Replicase polyprotein 1a (Severe acute respiratory syndrome-related coronavirus, UniProt P0C6U8)
Experiment: Inhibition of SARS coronavirus 3CL-protease by fluorescence assay
Outline: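 Protease inhibition was measured by a fluorometric assay. Substrate concentration was held constant while inhibitor concentration was varied, and the kinetic parameters gave Ki values.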

Going from `CC(C)C[C@H](NC(=O)c1nc2ccccc2s1)C(=O)N[C@@H](C[C@@H]1CCNC1=O)C(=O)c1nc2ccccc2s1` to `CC(C)C[C@H](NC(=O)c1cc2ccccc2o1)C(=O)N[C@@H](C[C@@H]1CCNC1=O)C(=O)c1nc2ccccc2s1`, the Ki rises from 800 nM to 14000 nM (18-fold). The first binds more tightly here.

First: CC(C)C[C@H](NC(=O)C1Cc2ccccc2N1)C(=O)N[C@@H](C[C@@H]1CCNC1=O)C(=O)c1nc2ccccc2s1 (stereo partly specified)
Second: CC(C)C[C@H](NC(=O)C1CCC(=O)N1)C(=O)N[C@@H](C[C@@H]1CCNC1=O)C(=O)c1nc2ccccc2s1 (mixture of isomers)
The Ki of the first is 22-fold lower: 120 nM for the first, 2700 nM for the second.

First: CC(C)C[C@H](NC(=O)c1c[nH]c2ccccc12)C(=O)N[C@@H](C[C@@H]1CCNC1=O)C(=O)c1nc2ccccc2s1
Second: CC(C)C[C@H](NC(=O)c1ccc[nH]1)C(=O)N[C@@H](C[C@@H]1CCNC1=O)C(=O)c1nc2ccccc2s1
The Ki of the first is 2.5-fold lower: 680 nM for the first, 1700 nM for the second.

First: CC(C)C[C@H](NC(=O)c1cc2cc(O)ccc2[nH]1)C(=O)N[C@@H](C[C@@H]1CCNC1=O)C(=O)c1nc2ccccc2s1
Second: COc1ccc2cc(C(=O)N[C@@H](CC(C)C)C(=O)N[C@@H](C[C@@H]3CCNC3=O)C(=O)c3nc4ccccc4s3)[nH]c2c1
The Ki of the first is 2.1-fold lower: 160 nM for the first, 330 nM for the second.

Going from `CC(C)C[C@H](NC(=O)c1cc2c(OC(C)C)cccc2[nH]1)C(=O)N[C@@H](C[C@@H]1CCNC1=O)C(=O)c1nc2ccccc2s1` to `COc1ccc2[nH]c(C(=O)N[C@@H](CC(C)C)C(=O)N[C@@H](C[C@@H]3CCNC3=O)C(=O)c3nc4ccccc4s3)c(C)c2c1`, the Ki rises from 48 nM to 6700 nM (140-fold).

Work on `CCc1c(C(=O)N[C@@H](CC(C)C)C(=O)N[C@@H](C[C@@H]2CCNC2=O)C(=O)c2nc3ccccc3s2)[nH]c2ccc(OC)cc12` yielded a Ki of 7500 nM.
